From ChEMBL document CHEMBL1153067, “Synthesis and optimization of 2-pyridin-3-yl-benzo[d][1,3]oxazin-4-one based inhibitors of human neutrophil elastase” (Bioorg Med Chem Lett, 2009)

test: Chemical stability in 200 mM sodium borate buffer at pH 9.2; type: physicochemical
In short: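 Alkaline hydrolysis followed by loss of the intact benzoxazinone ring absorbance maximum (340 nm 10 nm) in 200 mM sodium borate, pH 9.2, with 1% DMSO.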

SMILES | half-life [h]
CCc1cc(OC)cc2nc(-c3cccnc3N3CCC(C(=O)O)CC3)oc(=O)c12 | 16.7
CCc1cccc2nc(-c3cccnc3N3CCN(C4CCN(C)CC4)CC3)oc(=O)c12 | 0.933
CCc1cccc2nc(-c3cccnc3N3CCC(C(=O)O)CC3)oc(=O)c12 | 1.48
CCc1cc(N(C)C)cc2nc(-c3cccnc3N3CCN(C)CC3)oc(=O)c12 | 122
CCc1cc(N(C)C)cc2nc(-c3cccnc3N3CCN(C4CCN(C)CC4)CC3)oc(=O)c12 | 115
CCc1cccc2nc(-c3cccnc3N3CCN(C)CC3)oc(=O)c12 | 1.08
CCc1cc(OC)cc2nc(-c3cccnc3N3CCN(C)CC3)oc(=O)c12 | 4
CCc1cc(OC)cc2nc(-c3cccnc3N3CCN(C4CCN(C)CC4)CC3)oc(=O)c12 | 23.3

test: Stability in heparin treated rat plasma at 2 uM at 37 degC by electrospray ionization mass spectrometry; type: ADME, cell-free
In short: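 Compounds at […] incubated at 37 °C in heparinized rat plasma. Plasma proteins precipitated with acetonitrile, then compound quantified by ESI-MS against an internal standard. t1/2 derived from a first-order rate constant fitted to concentration versus time.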

SMILES | half-life at 2 µM [h]
CCc1cc(OC)cc2nc(-c3cccnc3N3CCC(C(=O)O)CC3)oc(=O)c12 | 1.35
CCc1cc(OC)cc2nc(-c3cccnc3N3CCC[C@@H](C(=O)O)C3)oc(=O)c12 | 2.5
CCc1cc(OC)cc2nc(-c3cccnc3N3CCN(CC(=O)O)CC3)oc(=O)c12 | 4.5
CCc1cc(OC)cc2nc(-c3cccnc3N3CCC[C@H](C(=O)O)C3)oc(=O)c12 | 2.33
CCCCN1CCN(c2ncccc2-c2nc3cc(OC)cc(CC)c3c(=O)o2)CC1 | 0.85
CCc1cc(OC)cc2nc(-c3cccnc3N3CCN(C4CCCC4)CC3)oc(=O)c12 | 1.5
CCc1cc(OC)cc2nc(-c3cccnc3N3CCN(CC(C)C)CC3)oc(=O)c12 | 0.8
CCc1cc(OC)cc2nc(-c3cccnc3N3CCN(CCN4CCOCC4)CC3)oc(=O)c12 | 0.317
CCc1cc(OC)cc2nc(-c3cccnc3N3CCN(C)CC3)oc(=O)c12 | 1.4
CCc1cc(OC)cc2nc(-c3cccnc3N3CCN(CCC#N)CC3)oc(=O)c12 | 0.183
CCc1cc(OC)cc2nc(-c3cccnc3N3CCN(CCN(C)C)CC3)oc(=O)c12 | 0.13
CCc1cc(OC)cc2nc(-c3cccnc3N3CCN(CCO)CC3)oc(=O)c12 | 0.283
CCc1cc(OC)cc2nc(-c3cccnc3N3CCN(CC4CC4)CC3)oc(=O)c12 | 1.15
CCc1cc(OC)cc2nc(-c3cccnc3N3CCN(CCOC)CC3)oc(=O)c12 | 0.867
